Series [1] has as its system Trypanosoma cruzi. The series can be described thus: Trypanocidal activity against Trypanosoma cruzi MHOM/Pe/2011/Arequipa DTU 5 epimastigotes after 48 hrs by resazurin dye based assay. The series is classed as functional, organism-based. As to conditions: MHOM/Pe/2011/Arequipa DTU 5, 48 h. In outline:
(§1)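 Exponential-phase epimastigotes were seeded at 5×10^5 mL^-1 with compounds at 100–0.2 µM (DMSO 0.01% v/v) at 28 °C. After 48 h, resazurin was added for another 24 h. SDS was then added and absorbance read at 570 and 600 nm.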

Series [2] has as its system Trypanosoma cruzi. In words: Trypanocidal activity against Trypanosoma cruzi IRHOD/CO/2008/SN3 DTU 1 epimastigotes after 48 hrs by resazurin dye based assay. The series is classed as functional, organism-based. As to conditions: IRHOD/CO/2008/SN3 DTU 1, 48 h. In outline: as §1
For series [3], the system named is Trypanosoma cruzi. In words: Trypanocidal activity against Trypanosoma cruzi TINF/CH/1956/Tulahuen DTU 6 epimastigotes after 48 hrs by resazurin dye based assay. As to conditions: TINF/CH/1956/Tulahuen DTU 6, 48 h. The format is functional, organism-based. In outline:
as §1

Another series deals with Vero. In words: Cytotoxicity against African green monkey Vero cells assessed as reduction in cell viability after 72 hrs by resazurin dye based assay. As to conditions: Chlorocebus sabaeus. The procedure, abridged:
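Vero monkey kidney cells grown at 37 °C, 5 % CO2, in RPMI with 10 % heat-inactivated FBS. Seeded at 1.25 × 10^4 mL-1 with compound at 1000 to 1 µM (DMSO 0.01 % v/v). After 48 h, resazurin added for a further 24 h, then SDS. Absorbance read at 570/600 nm. IC50 from triplicates in four separate determinations.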

Series [4] is described as follows: Selectivity index, ratio of IC50 for African green monkey Vero cells to IC50 for Trypanosoma cruzi MHOM/Pe/2011/Arequipa DTU 5 epimastigotes. The series is classed as toxicity. As to conditions: read-out: Ratio IC50. In outline:
(§2)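 SI is Vero IC50 divided by the IC50 for the stated parasite form. For Vero cytotoxicity, cells were seeded at 1.25×10^4 mL^-1 with compounds at 1000–1 µM, incubated 48 h, then given resazurin for a further 24 h (72 h total), with absorbance read at 570/600 nm. Triplicate, four determinations.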

Series [5] in a line: Selectivity index, ratio of IC50 for African green monkey Vero cells to IC50 for Trypanosoma cruzi IRHOD/CO/2008/SN3 DTU 1 epimastigotes. The format is toxicity. As to conditions: read-out: Ratio IC50. In outline:
as §2

Series [6] is described as follows: Selectivity index, ratio of IC50 for African green monkey Vero cells to IC50 for Trypanosoma cruzi TINF/CH/1956/Tulahuen DTU 6 epimastigotes. The series is classed as toxicity. As to conditions: read-out: Ratio IC50. The procedure, abridged: as §2

For `O=C(CCN1CCN(c2ccc(C(F)(F)F)cc2)CC1)c1ccc(F)c(Cl)c1`, the IC50 with Trypanosoma cruzi [1] amounted to 21.6 µM; in the series with Trypanosoma cruzi [2], 45 µM; in the series on Trypanosoma cruzi [3] it was 29 µM; in the series on Vero it was 74.5 µM. Further, the selectivity ratio came to 3.4 in series [4], 1.7 in series [5] and 2.6 in series [6].

For `O=C(CCN1CCN(c2ccc(F)cc2)CC1)c1ccc(F)c(Cl)c1`, the IC50 in the series on Trypanosoma cruzi [1] worked out at 25.3 µM; in the series with Trypanosoma cruzi [2], 41.6 µM; with Trypanosoma cruzi [3] it was 37.1 µM; with Vero, 185 µM. In addition, the selectivity ratio in series [4] was determined as 7.3; in series [5], 4.5; in series [6], 5.

On to `COc1ccc(C(=O)CCN2CCN(Cc3cccc(C)c3)CC2)cc1OC`, for which the IC50 in the series with Trypanosoma cruzi [1] was determined as 19.4 µM; in the series on Trypanosoma cruzi [2] it was 24.1 µM; in the series on Trypanosoma cruzi [3], 28.4 µM; with Vero, 52 µM. Moreover, the selectivity ratio in series [4] was found to be 2.7; in series [5], 2.2; in series [6] it was 1.8.

Regarding `O=C(CCN1CCN(c2ccc([N+](=O)[O-])cc2)CC1)c1ccc(Br)cc1`, the IC50 with Trypanosoma cruzi [1] was 27.2 µM; in the series on Trypanosoma cruzi [2], 39.7 µM; in the series with Trypanosoma cruzi [3] it was 46.2 µM; in the series on Vero, 79.8 µM. Besides, the selectivity ratio in series [4] worked out at 2.9; in series [5], 2; in series [6] it was 1.7.

On to `COc1ccc(C(=O)CCN2CCN(c3ccc(F)cc3)CC2)cc1OC`, for which the 50% inhibitory concentration (IC50) with Trypanosoma cruzi [1] was 154 µM; in the series with Trypanosoma cruzi [2] it was 61.5 µM; in the series on Trypanosoma cruzi [3], 103 µM; in the series with Vero, 175 µM. Further, the selectivity ratio came out at 1.1 in series [4], 2.8 in series [5] and 1.7 in series [6].

Take `O=C(CCN1CCN(c2ccc(F)cc2)CC1)c1ccc(Cl)c(F)c1`: the IC50 with Trypanosoma cruzi [1] is 39.5 µM; with Trypanosoma cruzi [2] it was 75.3 µM; with Trypanosoma cruzi [3], 46.2 µM; in the series with Vero, 105 µM. For the same compound, the values for the selectivity ratio in series [4], in series [5] and in series [6] were 2.7, 1.4 and 2.3, respectively.

In the case of `COc1ccc(C(=O)CCN2CCN(c3ccc([N+](=O)[O-])cc3)CC2)cc1OC`, the IC50 was determined as 94.5 µM in the series with Trypanosoma cruzi [1], 174 µM in the series on Trypanosoma cruzi [2], 105 µM in the series with Trypanosoma cruzi [3] and 105 µM in the series on Vero. For the same compound, the selectivity ratio in series [4] is 1.1; in series [5] it was 0.6; in series [6], 1.

Turning to `COc1ccc(C(=O)CCN2CCN(Cc3cccc(F)c3)CC2)cc1OC`, the IC50 with Trypanosoma cruzi [1] was 49 µM; with Trypanosoma cruzi [2], 48 µM; with Trypanosoma cruzi [3] it was 40.8 µM; with Vero, 22.4 µM. Further, the selectivity ratio in series [4] is 0.5; in series [5], 0.5; in series [6] it was 0.6.

Take `O=C(CCN1CCN(c2ccc(C(F)(F)F)cc2)CC1)c1ccc(F)c(F)c1`: the IC50 in the series on Trypanosoma cruzi [1] is 33.4 µM; in the series with Trypanosoma cruzi [2] it was 28.8 µM; in the series with Trypanosoma cruzi [3], 54.1 µM; with Vero it was 14 µM. Further, the results for the selectivity ratio in series [4], in series [5] and in series [6] were 0.4, 0.5 and 0.3, respectively.

Turning to `COc1ccc(C(=O)CCN2CCN(c3ccc(C(F)(F)F)cc3)CC2)cc1OC`, the IC50 with Trypanosoma cruzi [1] stood at 59 µM; with Trypanosoma cruzi [2] it was 27.8 µM; with Trypanosoma cruzi [3] it was 33.9 µM; in the series with Vero, 242 µM. In addition, the selectivity ratio came out at 4.1 in series [4], 8.7 in series [5] and 7.2 in series [6].

`O=C(CCN1CCN(c2ccc(C(F)(F)F)cc2)CC1)c1ccc(F)c(Br)c1`: the IC50 in the series with Trypanosoma cruzi [1] turned out to be 46.6 µM; in the series with Trypanosoma cruzi [2] it was 20.8 µM; with Trypanosoma cruzi [3], 25.6 µM; in the series on Vero it was 66.8 µM. Besides, the selectivity ratio worked out at 1.4 in series [4], 3.2 in series [5] and 2.6 in series [6].

For `Cc1ccc(C(=O)CCN2CCN(c3ccc(C(F)(F)F)cc3)CC2)cc1`, the IC50 with Trypanosoma cruzi [1] turned out to be 14.2 µM; with Trypanosoma cruzi [2], 17.6 µM; in the series with Trypanosoma cruzi [3] it was 22.5 µM; in the series with Vero, 140 µM. For the same compound, the selectivity ratio in series [4] was found to be 9.8; in series [5], 7.9; in series [6] it was 6.2.

For the compound `O=C(CCN1CCN(c2ccc([N+](=O)[O-])cc2)CC1)c1ccc(F)c(F)c1`, the IC50 in the series on Trypanosoma cruzi [1] came to 85.2 µM; with Trypanosoma cruzi [2] it was 160 µM; with Trypanosoma cruzi [3], 53.1 µM; in the series on Vero, 122 µM. The selectivity ratio worked out at 1.4 in series [4], 0.8 in series [5] and 2.3 in series [6].

Consider `O=C(CCN1CCN(c2ccc(C(F)(F)F)cc2)CC1)c1ccc(Br)cc1`, for which the IC50 amounted to 30 µM in the series with Trypanosoma cruzi [1], 28.3 µM in the series on Trypanosoma cruzi [2], 28.5 µM in the series on Trypanosoma cruzi [3] and 78.8 µM in the series with Vero. For the same compound, the selectivity ratio in series [4] came to 2.6; in series [5] it was 2.8; in series [6] it was 2.8.

With `O=C(CCN1CCN(c2ccc(Cl)cc2)CC1)c1ccc(Br)cc1`, the IC50 in the series on Trypanosoma cruzi [1] was determined as 42.5 µM; in the series on Trypanosoma cruzi [2], 26.4 µM; with Trypanosoma cruzi [3], 20.9 µM; in the series with Vero it was 52.1 µM. In addition, the selectivity ratio is 1.2 in series [4], 2 in series [5] and 2.5 in series [6].

Take `O=C(CCN1CCN(c2ccc(F)cc2)CC1)c1ccccc1`: the IC50 was determined as 65.7 µM in the series with Trypanosoma cruzi [1], 32.9 µM with Trypanosoma cruzi [2], 94.1 µM in the series on Trypanosoma cruzi [3] and 13.4 µM in the series with Vero. Moreover, the figures for the selectivity ratio in series [4], in series [5] and in series [6] were 0.2, 0.4 and 0.1, respectively.

As to `O=C(CCN1CCN(c2ccc([N+](=O)[O-])cc2)CC1)c1ccc(C(F)(F)F)cc1`, the IC50 was 13.5 µM in the series on Trypanosoma cruzi [1], 20 µM in the series on Trypanosoma cruzi [2], 15.1 µM in the series on Trypanosoma cruzi [3] and 75.7 µM in the series on Vero. The selectivity ratio in series [4] came out at 5.6; in series [5] it was 3.8; in series [6], 5.

With `O=C(CCN1CCN(c2ccc([N+](=O)[O-])cc2)CC1)c1ccc(Cl)c(F)c1`, the IC50 came to 23.8 µM in the series on Trypanosoma cruzi [1], 32.4 µM with Trypanosoma cruzi [2], 15.5 µM in the series with Trypanosoma cruzi [3] and 89.2 µM with Vero. The selectivity ratio in series [4] came out at 3.8; in series [5] it was 2.8; in series [6], 5.7.

`O=C(CCN1CCN(c2ccc(Cl)cc2)CC1)c1ccc(Cl)c(F)c1`: the IC50 with Trypanosoma cruzi [1] turned out to be 42 µM; in the series with Trypanosoma cruzi [2], 51.6 µM; in the series on Trypanosoma cruzi [3] it was 55.5 µM; in the series on Vero, 175 µM. Further, the selectivity ratio in series [4] stood at 4.2; in series [5], 3.4; in series [6], 3.2.

On to `COc1ccc(C(=O)CCN2CCN(Cc3ccccc3)CC2)cc1OC`, for which the IC50 in the series on Trypanosoma cruzi [1] amounted to 29.5 µM; in the series with Trypanosoma cruzi [2], 55.2 µM; with Trypanosoma cruzi [3], 46.2 µM; with Vero, 47.5 µM. Further, the selectivity ratio came out at 1.6 in series [4], 0.9 in series [5] and 1 in series [6].

For the compound `O=C(CCN1CCN(c2ccc(C(F)(F)F)cc2)CC1)c1ccc(OC(F)(F)F)cc1`, the IC50 in the series with Trypanosoma cruzi [1] turned out to be 51.2 µM; in the series on Trypanosoma cruzi [2], 38.4 µM; with Trypanosoma cruzi [3], 86.3 µM; in the series on Vero, 64.9 µM. The selectivity ratio in series [4] stood at 1.3; in series [5], 1.7; in series [6], 0.8.

Turning to `Cc1ccc(C(=O)CCN2CCN(c3ccc(F)cc3)CC2)cc1`, the half-maximal inhibitory concentration (IC50) is 43.5 µM with Trypanosoma cruzi [1], 78.8 µM in the series on Trypanosoma cruzi [2], 25 µM with Trypanosoma cruzi [3] and 55.4 µM with Vero. In addition, the selectivity ratio in series [4] is 1.3; in series [5], 0.7; in series [6], 2.2.

Turning to `COc1ccc(C(=O)CCN2CCN(c3ccc(Cl)cc3)CC2)cc1OC`, the IC50 in the series on Trypanosoma cruzi [1] turned out to be 90.3 µM; with Trypanosoma cruzi [2], 43.9 µM; in the series with Trypanosoma cruzi [3] it was 36.6 µM; with Vero, 185 µM. Besides, the selectivity ratio was determined as 2.1 in series [4], 4.2 in series [5] and 5.1 in series [6].

On to `O=C(CCN1CCN(c2ccc(F)cc2)CC1)c1ccc(Br)cc1`, for which the IC50 in the series with Trypanosoma cruzi [1] amounted to 22.5 µM; with Trypanosoma cruzi [2], 56.8 µM; with Trypanosoma cruzi [3], 49.5 µM; in the series with Vero it was 99.5 µM. In addition, the selectivity ratio in series [4] amounted to 4.4; in series [5], 1.8; in series [6] it was 2.

For `O=C(CCN1CCN(c2ccc(F)cc2)CC1)c1ccc(F)c(Br)c1`, the 50% inhibitory concentration (IC50) in the series with Trypanosoma cruzi [1] was found to be 38.8 µM; in the series with Trypanosoma cruzi [2], 42.4 µM; in the series with Trypanosoma cruzi [3] it was 41.4 µM; with Vero, 352 µM. In addition, the selectivity ratio was determined as 9.1 in series [4], 8.3 in series [5] and 8.5 in series [6].
